In the library only some 2.6% were active in any assay of this set; here they are far more common.
SENP6 block: SENP6 protease inhibitors, primary screen, biochemical, luminescence, uHTS. 330,000 compounds, 1.8% hits. Recombinant SENP6 catalytic domain, aminoluciferin luminescence. inhibition, % at 10 µM. Sentrin-specific protease 6 (Homo sapiens), Q9GZR1;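 active = inhibition above about 50% at the single tested dose, limit read from the data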;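 note: plate controls were DMSO wells with enzyme for no effect and DMSO wells lacking enzyme for full effect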
SENP7 block: SENP7 protease inhibitors, primary screen, biochemical, luminescence, uHTS; Sentrin-specific protease 7 (Homo sapiens), Q9BQF6; recombinant SENP7, Z-RLRGG-aminoluciferin luminescence, 40 min; inhibition, % at 5 µM; 330,000 compounds, 1.5% hits;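 active = inhibition above about 50% at the single test dose, limit read from the data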;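 note: plate controls were DMSO with enzyme for no effect and no enzyme buffer wells for full effect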
UCH37 DUB inh: inhibitors of human UCH37 deubiquitinase, primary screen, biochemical, Ub-AMC cleavage, fluorescence | Ubiquitin carboxyl-terminal hydrolase isozyme L5 (Homo sapiens), Q9Y5K5 | purified proteasome/UCH37 | inhibition, % (no concentration beside the values) | 330,000 compounds, 0.33% hits | AID 588478, 2011;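 active = mean inhibition over replicate wells above about 20%, limit read from the data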;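 note: 0% = compound-free wells with enzyme and 100% = wells lacking proteasome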
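Schedule: 30 min plus 25 min, room temperature / Material: human UCH37 within purified proteasomes / Technique: AMC fluorescence intensity at 355/460 nm / Buffer or medium: pH 7.4 Tris-HCl (50 mM) with ovalbumin, ATP-MgCl2, DTT / Controls: wells without proteasome as full block, compound-free enzyme plus substrate as uninhibited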
SENP1 FRET inh: human SENP1 catalytic domain inhibitors, primary screen, biochemical, FRET, uHTS | Sentrin-specific protease 1 (Homo sapiens), Q9P0U3 | recombinant SENP1 catalytic domain, CyPet-SUMO1-YPet FRET cleavage | inhibition, % at 10 µM | 360,000 compounds, 0.21% hits | AID 624204, 2012;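 active = inhibition at least 30% at 10 µM, raw YFP signal under a set limit, fluorescence ratio 0.5 to 1.5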;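 note: 0% = enzyme with DMSO and 100% = no enzyme wells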
Target sequence (Q9P0U3 419-644 limits assumed): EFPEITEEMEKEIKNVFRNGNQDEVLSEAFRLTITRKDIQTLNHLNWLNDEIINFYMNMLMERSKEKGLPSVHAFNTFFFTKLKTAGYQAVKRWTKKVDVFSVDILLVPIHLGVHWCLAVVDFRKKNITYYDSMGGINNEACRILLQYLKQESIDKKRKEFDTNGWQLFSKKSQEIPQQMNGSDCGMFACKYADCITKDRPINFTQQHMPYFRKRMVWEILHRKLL
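Material – human SENP1 catalytic domain · Input – SENP1 enzyme, 20 pM final · Compound dosing – single concentration of 10 µM compound, 0.5% DMSO final · Timing – enzyme reaction for 50 min at room temperature, dark · Measured by – FRET fluorescence in CFP and YFP emission channels · Control set – no-enzyme wells low, DMSO-plus-enzyme wells high control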
SENP8 block-1: human SENP8 protease inhibitors, primary screen, biochemical, fluorescence, Nedd8 protein substrate, uHTS. recombinant SENP8. Sentrin-specific protease 8 (Homo sapiens), Q96LD8. 360,000 compounds, 0.64% hits. inhibition, % at 20 µM; in the data active = inhibition mostly above about 40%, no sharp cut-off; inactive = mostly below about 27%
SENP8 block-2: SENP8 protease inhibitors, primary screen, biochemical, luminescence; AID 2540, 2010; 330,000 compounds, 1.2% hits; purified SENP8, Z-RLRGG-aminoluciferin cleavage; inhibition, % at 10 µM; in the data active = inhibition above about 50%
SENP8 conf: SENP8 protease inhibitors, retest, confirmation, biochemical, luminescence, single concentration; 6,200 compounds, 40% hits; shares compounds with SENP7 block; Recombinant SENP8, Z-RLRGG-aminoluciferin luminescence, 60 min; AID 488912, 2010; inhibition, % at 12.5 µM;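 active = mean inhibition across replicates above about 50%, limit read from the data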
SENP6 conf: SENP6 protease inhibitors, confirmation, biochemical, luminescence, single concentration; inhibition, % at 12.5 µM; 6,200 compounds, 58% hits; recombinant SENP6, Z-RLRGG-aminoluciferin luminescence; shares compounds with SENP7 block
SENP7 conf: SENP7 protease inhibitors, retest, confirmation, biochemical, luminescence, single concentration. recombinant SENP7, Z-RLRGG-aminoluciferin luminescence, 40 min. inhibition, % at 12.5 µM. 6,200 compounds, 69% hits. AID 488917, 2010. shares compounds with SENP7 block
Casp3 select: caspase-3 protease inhibitors, confirmation, selectivity assay for SENP inhibitor project, biochemical, single concentration | inhibition, % at 12.5 µM | purified caspase-3, Z-DEVD-aminoluciferin luminescence, 60 min | shares compounds with SENP7 block | 6,200 compounds, 60% hits;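 active = mean inhibition above about 50%, limit read from the data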;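 note: plate controls were enzyme with DMSO for no effect and wells without caspase-3 for full effect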
Target sequence (P42574 28-227 limits assumed): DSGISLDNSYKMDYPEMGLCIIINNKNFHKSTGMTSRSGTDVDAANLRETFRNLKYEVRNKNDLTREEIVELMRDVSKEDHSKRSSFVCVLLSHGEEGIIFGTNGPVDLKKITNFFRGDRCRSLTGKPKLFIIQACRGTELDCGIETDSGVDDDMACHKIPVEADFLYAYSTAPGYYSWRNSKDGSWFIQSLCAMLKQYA
Luc interf: luminescence interference (SENP counter-screen); shares compounds with SENP7 block; Pre-incubated SENP8/Z-RLRGG-aminoluciferin, luciferase luminescence interference; inhibition, % at 12.5 µM; 6,200 compounds, 39% hits; AID 488919;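 active = mean inhibition above about 50% when retested at one dose, limit read from the data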;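 note: plate controls were DMSO wells with completed reaction for no effect and substrate without enzyme for full effect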
The depositor's hits bear a star; nt = no result shown.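 Rule for the calls, unless noted: active = mean inhibition above about 50% in the one-dose retest (limit read from the data); inactive = the rest.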

SMILES | SENP6 block | SENP7 block | UCH37 DUB inh | SENP1 FRET inh | SENP8 block-1 | SENP8 block-2 | SENP8 conf | SENP6 conf | SENP7 conf | Casp3 select | Luc interf
COc1ccc(CCn2c(N)c(S(=O)(=O)c3cccs3)c3nc4ccccc4nc32)cc1OC | 8 | 3 | -17 | -5 | -294 | -1 | nt | nt | nt | nt | nt
COc1ccc(/C=C/C(=O)c2ccc(O)cc2)cc1 | 91* | 74* | -4 | 2 | 35 | 90* | 65* | 48 | 64* | 49 | 83*
Cc1cc(C)n(N=Cc2c[nH]c3ccccc23)c(=O)c1C#N | nt | nt | 5 | nt | nt | nt | nt | nt | nt | nt | nt
CC(=O)Oc1oc(-c2ccccc2)nc1C=Nc1ccccn1 | nt | nt | 4 | nt | nt | nt | nt | nt | nt | nt | nt
Cc1cccc(NC(=O)c2n[nH]c([N+](=O)[O-])c2Br)c1C | 97* | 85* | 8 | 3 | 12 | 94* | 94* | 97* | 102* | 96* | 95*
CC(=Nc1ccc(C)cc1)c1sc2ccccc2c1O | 94* | 96* | 4 | -22 | -53 | 90* | 95* | 96* | 101* | 85* | 48
O=C1/C(=C/c2cccc([N+](=O)[O-])c2)Oc2cc(O)ccc21 | 67* | 45 | 7 | 11 | -14 | 54* | 4 | 8 | 20 | 8 | 34
O=c1c2ccccc2oc2ccc(C#CC3(O)CCCCC3)cc12 | 94* | 89* | -204 | 1 | -215 | 92* | 92* | 94* | 99* | 83* | 68*
Cc1noc(C)c1C(=O)Nc1nc2ccc(F)cc2s1 | 0 | 100* | 0 | -11 | -71 | 99* | 97* | 100* | 103* | 99* | 48
O=c1nc2sc(=Cc3ccco3)c(=O)n2nc1Cc1ccccc1 | nt | nt | 5 | nt | nt | nt | nt | nt | nt | nt | nt
CN(C)c1ccc(C(=O)/C=C/c2cccnc2)cc1 | -11 | -8 | 9 | -7 | -22 | -10 | nt | nt | nt | nt | nt
O=C(Nc1ccc2[nH]c(=S)sc2c1)Nc1ccccc1F | 97* | 99* | 11 | -20 | -6 | 95* | 99* | 100* | 104* | 98* | 90*
COc1ccc(-c2cc3ccccc3[nH]2)cc1 | 53* | 61* | 2 | -14 | -404 | 10 | 9 | 21 | 66* | 39 | 21
O=c1c2ccccc2nc2sc3ccccc3n12 | 79* | 87* | -5 | 1 | -74 | 74* | 58* | 56* | 70* | 72* | 31
CCc1noc(C)c1C(=O)Nc1nc2ccc(F)cc2s1 | 81* | 66* | 2 | -7 | -34 | 64* | 76* | 76* | 94* | 75* | 71*
CCc1sc(N(C(=O)Cc2ccccc2)c2ccccc2)nc1-c1ccccc1 | 2 | -3 | 0 | -1 | 9 | -5 | nt | nt | nt | nt | nt
CCOc1ccc(CNc2nc3ccccc3n2C)cc1 | 84* | 69* | -2 | 1 | 20 | 56* | -3 | 59* | 88* | 86* | 72*
